In brackets after ≈: the same amount, converted by molar mass.
Legend:
[1] = system: Staphylococcus aureus; assay: Antibacterial activity against Staphylococcus aureus SG 511 after 24 hrs by micro-broth dilution method; format: functional; conditions: SG 511, 24 h
Method in brief: (§1)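 Microbroth dilution per NCCLS guidelines. Bacteria grown overnight at 37 °C in Mueller–Hinton broth. Compound solution serially diluted twofold in MHB, then wells inoculated to a final 5×10⁵ CFU/mL. Incubated 24 h at 37 °C. MIC (µg/mL) read on an automatic plate reader as the lowest dilution allowing no visible growth.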

[2] = system: Staphylococcus aureus; assay: Antibacterial activity against methicillin-resistant Staphylococcus aureus 994/93 after 24 hrs by micro-broth dilution method; format: functional
Method in brief: (§2)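 Broth microdilution per NCCLS in Mueller–Hinton broth. Overnight cultures grown at 37 °C. Compound serially diluted twofold, then wells inoculated to a final 5×10⁵ CFU/mL. Plates held at 37 °C for 24 h. MIC (µg/mL) read on an automatic plate reader as the lowest dilution with no visible growth.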

[3] = system: Staphylococcus aureus; assay: Antibacterial activity against methicillin-resistant Staphylococcus aureus 134/94 after 24 hrs by microbroth dilution method; format: functional; method in brief: as §2
[4] = system: Micrococcus luteus; assay: Antibacterial activity against Micrococcus luteus ATCC 10240 after 24 hrs by microbroth dilution method; format: functional; conditions: ATCC 10240, 24 h; method in brief: as §1
[5] = system: Enterococcus faecalis; assay: Antibacterial activity against Enterococcus faecalis 1528 after 24 hrs by micro-broth dilution method; format: functional; method in brief: as §1
[6] = system: Mycolicibacterium smegmatis; assay: Antimicrobial activity against Mycobacterium smegmatis SG 987 after 24 hrs by micro-broth dilution method; format: functional; method in brief: as §1
[7] = system: Mycolicibacterium aurum; assay: Antimicrobial activity against Mycobacterium aurum SB 66 after 24 hrs by micro-broth dilution method; format: functional; method in brief: as §1
[8] = system: Mycolicibacterium vaccae; assay: Antimicrobial activity against Mycobacterium vaccae 10670 after 24 hrs by micro-broth dilution method; format: functional; method in brief: as §1
[9] = system: Mycolicibacterium fortuitum; assay: Antimicrobial activity against Mycobacterium fortuitum Borstel after 24 hrs by microbroth dilution method; format: functional; method in brief: as §1
[10] = system: Mycobacterium tuberculosis; assay: Antimicrobial activity against Mycobacterium tuberculosis My 331/88 after 14 days; format: functional; conditions: 336 h
[11] = system: Mycobacterium tuberculosis; assay: Antimicrobial activity against Mycobacterium tuberculosis My 331/88 after 21 days; format: functional; conditions: 504 h
[12] = system: Mycobacterium avium; assay: Antimicrobial activity against Mycobacterium avium My 330/88 after 14 days; format: functional; conditions: 336 h
[13] = system: Mycobacterium avium; assay: Antimicrobial activity against Mycobacterium avium My 330/88 after 21 days; format: functional; conditions: 504 h
[14] = system: Mycobacterium kansasii; assay: Antimicrobial activity against Mycobacterium kansasii My 235/80 after 7 days; format: functional; conditions: 168 h
Method in brief: (§3)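 Run in Šula semisynthetic liquid medium containing bovine serum. Compounds added as DMSO solutions at final concentrations of […]. Each strain was also inoculated onto Löwenstein–Jensen medium to control inoculum sterility and growth.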

[15] = system: Mycobacterium kansasii; assay: Antimicrobial activity against Mycobacterium kansasii My 235/80 after 14 days; format: functional; conditions: 336 h; method in brief: as §3
[16] = system: Mycobacterium kansasii; assay: Antimicrobial activity against Mycobacterium kansasii My 235/80 after 21 days; format: functional; conditions: 504 h; method in brief: as §3
[17] = system: Mycobacterium kansasii; assay: Antimicrobial activity against Mycobacterium kansasii My 6509/96 after 7 days; format: functional; conditions: 168 h; method in brief: as §3
[18] = system: Mycobacterium kansasii; assay: Antimicrobial activity against Mycobacterium kansasii My 6509/96 after 14 days; format: functional; conditions: 336 h; method in brief: as §3
[19] = system: Mycobacterium kansasii; assay: Antimicrobial activity against Mycobacterium kansasii My 6509/96 after 21 days; format: functional; conditions: 504 h; method in brief: as §3
[20] = system: Candida albicans; assay: Antifungal activity against Candida albicans ATCC 44859 after 48 hrs; format: functional; conditions: ATCC 44859, 48 h
Method in brief: (§4)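 Modified NCCLS M27-A broth microdilution with clinical isolates subcultured on Sabouraud dextrose agar. Suspensions diluted 1:50 in RPMI 1640 to give a final inoculum of 0.5–2.5×10³ CFU/mL for yeasts or 0.5–5×10⁴ CFU/mL for molds. The RPMI had L-glutamine, no bicarbonate, and 0.165 M MOPS to pH 7.0. Twofold dilutions from 250 to 0.49. Plates held at 35 °C, humid, without agitation. MIC is the lowest concentration giving ≥80% inhibition versus drug-free control, read at 24 and 48 h.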

[21] = system: Pichia kudriavzevii; assay: Antifungal activity against Candida krusei E28 after 48 hrs; format: functional; method in brief: as §4
[22] = system: Nakaseomyces glabratus; assay: Antifungal activity against Candida glabrata 20/I after 48 hrs; format: functional; method in brief: as §4
[23] = system: Trichosporon beigelii; assay: Antifungal activity against Trichosporon beigelii 1188 after 48 hrs; format: functional; method in brief: as §4
[24] = system: Lichtheimia corymbifera; assay: Antifungal activity against Absidia corymbifera 272 after 48 hrs; format: functional; method in brief: as §4
[25] = system: Trichophyton benhamiae; assay: Antifungal activity against Trichophyton mentagrophytes 445 after 120 hrs; format: functional, Arthroderma benhamiae
Method in brief: (§5)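 Same modified M27-A microdilution with the mold inoculum of 0.5–5×10⁴ CFU/mL. Medium was RPMI 1640 with L-glutamine, no bicarbonate, and 0.165 M MOPS at pH 7.0. Twofold dilutions from 250 to 0.49. Incubated at 35 °C in a humid atmosphere.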

[26] = system: L929; assay: Antiproliferative activity against mouse L929 cells after 72 hrs; format: functional; conditions: L929, 72 h
Method in brief: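 About 10,000 adherent cells per well in RPMI 1640 with 10% heat-inactivated FBS and penicillin/streptomycin, without HEPES. Exposed to 10 concentrations for 72 h at 37 °C in humidified 5% CO₂. Monolayers fixed with glutaraldehyde, stained 15 min with 0.05% methylene blue, and eluted with 0.33 N HCl; OD read at 630 nm. GI50 derived from dose–response curves relative to control.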

[27] = system: K562; assay: Antiproliferative activity against human K562 cells after 72 hrs; format: functional; conditions: K562, 72 h
Method in brief: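 About 10,000 suspension cells per well in RPMI 1640 with 10% heat-inactivated FBS and penicillin/streptomycin, without HEPES. Exposed to 10 concentrations for 72 h at 37 °C in humidified 5% CO₂. Wells diluted 1:50 in CASYTON and counted electronically, each result the mean of three successive counts. GI50 is where the concentration–response curve crosses 50% of control cell count.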

[28] = system: HeLa; assay: Cytotoxicity against human HeLa cells after 72 hrs; format: functional; conditions: for CC50: Homo sapiens, HeLa, 72 h
Method in brief: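 About 10,000 cells per well in RPMI 1640 were preincubated 48 h without compound. The 10 test concentrations were then applied onto the monolayers and incubated 72 h at 37 °C in humidified 5% CO₂. Monolayers fixed with glutaraldehyde, stained with 0.05% methylene blue, and eluted with 0.33 N HCl; optical density measured at 630 nm.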

[29] = system: Candida albicans; assay: Antifungal activity against Candida albicans ATCC 44859 after 24 hrs; format: functional; conditions: ATCC 44859, 24 h; method in brief: as §4
[30] = system: Candida tropicalis; assay: Antifungal activity against Candida tropicalis 156 after 24 hrs; format: functional; method in brief: as §4
[31] = system: Candida tropicalis; assay: Antifungal activity against Candida tropicalis 156 after 48 hrs; format: functional; method in brief: as §4
[32] = system: Pichia kudriavzevii; assay: Antifungal activity against Candida krusei E28 after 24 hrs; format: functional; method in brief: as §4
[33] = system: Nakaseomyces glabratus; assay: Antifungal activity against Candida glabrata 20/I after 24 hrs; format: functional; method in brief: as §4
[34] = system: Trichosporon beigelii; assay: Antifungal activity against Trichosporon beigelii 1188 after 24 hrs; format: functional; method in brief: as §4
[35] = system: Aspergillus fumigatus; assay: Antifungal activity against Aspergillus fumigatus 231 after 24 hrs; format: functional; method in brief: as §4
[36] = system: Aspergillus fumigatus; assay: Antifungal activity against Aspergillus fumigatus 231 after 48 hrs; format: functional; method in brief: as §4
[37] = system: Lichtheimia corymbifera; assay: Antifungal activity against Absidia corymbifera 272 after 24 hrs; format: functional; method in brief: as §4
[38] = system: Trichophyton benhamiae; assay: Antifungal activity against Trichophyton mentagrophytes 445 after 72 hrs; format: functional, Arthroderma benhamiae; method in brief: as §5

| Structure (SMILES) | MIC [10] [µM] | MIC [11] [µM] | MIC [12] [µM] | MIC [13] [µM] | MIC [14] [µM] | MIC [15] [µM] | MIC [16] [µM] | MIC [17] [µM] | MIC [18] [µM] | MIC [19] [µM] | MIC [20] [µM] | MIC [21] [µM] | MIC [22] [µM] | MIC [23] [µM] | MIC [24] [µM] | MIC [25] [µM] | GI50 [26] [µg/mL] | GI50 [27] [µg/mL] | CC10 [28] [µg/mL] | CC50 [28] [µg/mL] | also measured |
| --- | --- | --- | --- | --- | --- | --- | --- | --- | --- | --- | --- | --- | --- | --- | --- | --- | --- | --- | --- | --- | --- |
| Cc1ccc(CSc2cc[n+](CCCCCCCOc3ccc4c(c3)CC[C@@H]3[C@@H]4CC[C@]4(C)C(=O)CC[C@@H]34)cc2)cc1.[Br-] | 4 | 8 | 8 | 8 | 16 | 16 | 16 | 16 | 16 | 16 | 3.9 | 7.8 | 7.8 | 7.8 | 15.6 | 7.8 | 3.5 | 13.1 | 1 | 1.9 | MIC [1]: 1.56 µg/mL; MIC [2]: 3.12 µg/mL; MIC [3]: 3.12 µg/mL; MIC [4]: 0.8 µg/mL; MIC [5]: 3.12 µg/mL; MIC [6]: 6.25 µg/mL; MIC [7]: 3.12 µg/mL; MIC [8]: 1.56 µg/mL; MIC [9]: 6.25 µg/mL |
| Clc1ccc(-n2nnnc2SCc2ccccc2)cc1Cl | 16 (≈ 5.4 µg/mL) | 32 (≈ 10.8 µg/mL) | 62.5 (≈ 21.1 µg/mL) | 125 (≈ 42.2 µg/mL) | 8 (≈ 2.7 µg/mL) | 16 (≈ 5.4 µg/mL) | 32 (≈ 10.8 µg/mL) | 16 (≈ 5.4 µg/mL) | 32 (≈ 10.8 µg/mL) | 62.5 (≈ 21.1 µg/mL) | > 250 | > 250 | > 250 | > 250 | > 250 | 125 (≈ 42.2 µg/mL) | 19.1 (≈ 56.6 µM) | > 50 | 9.9 (≈ 29.4 µM) | 48.6 (≈ 144 µM) | MIC [29]: > 250 µM; MIC [30]: > 250 µM; MIC [31]: > 250 µM; MIC [32]: > 250 µM; MIC [33]: > 250 µM; MIC [34]: > 250 µM; MIC [35]: 250 µM (≈ 84.3 µg/mL); MIC [36]: > 250 µM; MIC [37]: > 250 µM; MIC [38]: 125 µM (≈ 42.2 µg/mL) |
| c1ccc(CSc2nnnn2-c2ccccc2)cc1 | 16 (≈ 4.29 µg/mL) | 62.5 (≈ 16.8 µg/mL) | 32 (≈ 8.59 µg/mL) | 125 (≈ 33.5 µg/mL) | 16 (≈ 4.29 µg/mL) | 32 (≈ 8.59 µg/mL) | 125 (≈ 33.5 µg/mL) | 16 (≈ 4.29 µg/mL) | 32 (≈ 8.59 µg/mL) | 125 (≈ 33.5 µg/mL) | > 250 | > 250 | > 250 | > 250 | > 250 | 62.5 (≈ 16.8 µg/mL) | 22.5 (≈ 83.8 µM) | 36.1 (≈ 135 µM) | 8.7 (≈ 32.4 µM) | 41.6 (≈ 155 µM) | MIC [29]: > 250 µM; MIC [30]: > 250 µM; MIC [31]: > 250 µM; MIC [32]: > 250 µM; MIC [33]: > 250 µM; MIC [34]: > 250 µM; MIC [35]: > 250 µM; MIC [36]: > 250 µM; MIC [37]: > 250 µM; MIC [38]: 31.3 µM (≈ 8.4 µg/mL) |
| C[C@]12CC[C@@H]3c4ccc(OCCCCCCCBr)cc4CC[C@H]3[C@@H]1CCC2=O | 32 (≈ 14.3 µg/mL) | – | 16 (≈ 7.16 µg/mL) | 32 (≈ 14.3 µg/mL) | 62.5 (≈ 28 µg/mL) | – | – | 62.5 (≈ 28 µg/mL) | 62.5 (≈ 28 µg/mL) | – | > 125 | > 125 | > 125 | > 125 | > 125 | > 125 | 49.9 (≈ 112 µM) | 13.1 (≈ 29.3 µM) | 16.3 (≈ 36.4 µM) | > 50 | MIC [29]: > 125 µM; MIC [30]: > 125 µM; MIC [31]: > 125 µM; MIC [32]: > 125 µM; MIC [33]: > 125 µM; MIC [34]: > 125 µM; MIC [35]: > 125 µM; MIC [36]: > 125 µM; MIC [37]: > 125 µM; MIC [38]: > 125 µM |
